In ChEMBL document CHEMBL1782035, “Synthesis and SAR of piperazine amides as novel c-jun N-terminal kinase (JNK) inhibitors” (Bioorg Med Chem Lett, 2009):
Active and inactive are the calls of the source. The rule behind the calls is not given here.

What was measured:
[1] = biological target: Mitogen-activated protein kinase 10 (Homo sapiens, UniProt P53779); test: Inhibition of JNK3 using biotinylated ATF2 and ATP substrates by HTRF assay
Summary of the method: (§1)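 HTRF kinase assay with final JNK1 at 0.1 nM or JNK3 at 0.3 nM, biotinylated ATF-2 at 0.4 nM and ATP at 1 μM. Phospho-Thr71-ATF-2 product was detected with a Europium-cryptate anti-phospho-Thr71-ATF-2 antibody and a streptavidin-allophycocyanin-XL acceptor. 10-point dose-response curves were run in duplicate, and IC50 was obtained from a four-parameter logistic fit.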

[2] = biological target: Mitogen-activated protein kinase 8 (Homo sapiens, UniProt P45983); test: Inhibition of JNK1 using biotinylated ATF2 and ATP substrates by HTRF assay; summary of the method: as §1
Sequence of Mitogen-activated protein kinase 8 (P45983 whole entry): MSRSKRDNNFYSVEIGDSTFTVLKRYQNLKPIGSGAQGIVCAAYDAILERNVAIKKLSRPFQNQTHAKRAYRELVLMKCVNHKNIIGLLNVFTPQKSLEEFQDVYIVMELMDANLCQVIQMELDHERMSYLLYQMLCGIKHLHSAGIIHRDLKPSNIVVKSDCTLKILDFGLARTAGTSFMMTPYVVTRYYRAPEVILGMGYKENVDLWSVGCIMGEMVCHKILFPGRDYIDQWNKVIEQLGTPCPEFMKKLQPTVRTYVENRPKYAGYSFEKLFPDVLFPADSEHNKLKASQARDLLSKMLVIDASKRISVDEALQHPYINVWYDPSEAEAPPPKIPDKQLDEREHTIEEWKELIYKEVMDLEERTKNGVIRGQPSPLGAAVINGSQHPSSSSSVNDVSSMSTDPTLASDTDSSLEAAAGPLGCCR

[3] = Inhibition of p38
[4] = Inhibition of JNK-mediated c-jun phosphorylation in rat INS-1 cells by ELISA incubated for 3 hrs at 37 degC; assay type: cell-based; settings: INS1, 3 h
Summary of the method: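 INS-1 β-pancreatic cells seeded at 3.5 × 10^4 cells/well in RPMI 1640 with 10% FBS, cultured overnight at 37 °C, 5% CO2. Cells exposed 3 h to 4 mM streptozoicin plus inhibitor (DMSO) in a 10-point dilution spanning four logs, then lysed. Phospho-c-jun captured overnight at 4 °C by sandwich ELISA, TMB read at 450 nm; EC50 from four-parameter logistic.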

Sequence of Mitogen-activated protein kinase 10 (P53779 whole entry): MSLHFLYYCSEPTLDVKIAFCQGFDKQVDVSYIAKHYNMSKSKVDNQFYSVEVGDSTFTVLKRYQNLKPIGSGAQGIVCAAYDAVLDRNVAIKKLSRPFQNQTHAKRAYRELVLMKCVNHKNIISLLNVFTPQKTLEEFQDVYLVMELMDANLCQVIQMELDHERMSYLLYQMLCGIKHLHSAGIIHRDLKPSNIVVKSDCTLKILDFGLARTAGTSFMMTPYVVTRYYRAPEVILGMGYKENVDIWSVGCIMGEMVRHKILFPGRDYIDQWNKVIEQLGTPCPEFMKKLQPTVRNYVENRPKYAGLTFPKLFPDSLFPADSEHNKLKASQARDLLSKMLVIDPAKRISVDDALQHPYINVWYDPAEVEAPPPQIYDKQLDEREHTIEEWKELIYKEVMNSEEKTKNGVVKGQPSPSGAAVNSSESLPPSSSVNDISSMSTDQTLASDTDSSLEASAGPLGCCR

Structure (SMILES)	IC50 [1] [µM]	IC50 [2] [µM]	inhibition [3]	IC50 [3] [µM]	IC50 [4] [µM]
C=CCN1CCN(c2c(Cl)cccc2NC(=O)c2csc(C)n2)CC1	5.8	–	–	–	–
O=C(Nc1cccc(Cl)c1N1CCN(C2CC2)CC1)c1ccc(Br)o1	0.96	0.18	inactive	–	–
Cc1cccc(NC(=O)c2ccc(Br)o2)c1N1CCC2(CC1)OCCO2	0.06	0.09	–	–	–
C=CCN1CCN(c2c(Cl)cccc2NC(=O)c2ccno2)CC1	5	–	–	–	–
CC(=O)N1CCN(c2c(Cl)cccc2NC(=O)c2ccc(Br)o2)CC1	0.81	0.6	inactive	–	–
C=CCN1CCN(c2c(Cl)cccc2NC(=O)c2cccc(C)n2)CC1	2	1.8	–	–	–
Cc1ccc(C(=O)Nc2cccc(C)c2N2CCC3(CC2)OCCO3)o1	0.53	0.33	–	–	–
O=C(Nc1cccc(Cl)c1N1CCN(c2ccccn2)CC1)c1ccc(Br)o1	1	1.2	inactive	–	–
COc1ccc(C(=O)Nc2cccc(C)c2N2CCC3(CC2)OCCO3)o1	0.62	0.45	–	–	–
C=CCN1CCN(c2c(Cl)cccc2NC(=O)c2cnc(Br)s2)CC1	0.31	0.33	–	–	–
C=CCN1CCN(c2c(NC(=O)c3ccc(Br)o3)cccc2C(F)(F)F)CC1	> 20	> 20	inactive	–	–
CC(C)N1CCN(c2c(Cl)cccc2NC(=O)c2ccc(Br)o2)CC1	2.2	1.5	inactive	–	–
Cc1cccc(NC(=O)c2ccc(C#N)o2)c1N1CCC2(CC1)OCCO2	0.21	0.23	–	–	–
Cc1cccc(NC(=O)c2ccc(C(F)F)o2)c1N1CCC2(CC1)OCCO2	0.35	0.26	–	–	–
C#CCN1CCN(c2c(Cl)cccc2NC(=O)c2ccc(Br)o2)CC1	–	0.14	inactive	–	–
CCc1ccc(C(=O)Nc2cccc(C)c2N2CCC3(CC2)OCCO3)o1	1	1.4	–	–	–
C=CCN1CCN(c2c(Cl)cccc2NC(=O)c2nc(Br)cs2)CC1	1.8	1.8	–	–	–
C=CCN1CCN(c2c(Cl)cccc2NC(=O)c2ccc[nH]2)CC1	8.9	4.5	–	–	–
C=CCN1CCN(c2c(Cl)cccc2NC(=O)c2ncccn2)CC1	> 20	> 20	–	–	–
CCN1CCN(c2c(Cl)cccc2NC(=O)c2ccc(Br)o2)CC1	–	0.49	–	> 20	–
Cc1cccc(NC(=O)c2ccc(F)o2)c1N1CCC2(CC1)OCCO2	0.41	0.21	–	–	–
O=C(Nc1cccc(Cl)c1N1CCN(Cc2ccco2)CC1)c1ccc(Br)o1	0.25	0.27	inactive	–	–
CN1CCN(c2c(Cl)cccc2NC(=O)c2ccc(Br)o2)CC1	1.2	0.36	inactive	–	–

Structure (SMILES)	IC50 [1] [µM]	IC50 [2] [µM]	inhibition [3]	IC50 [3] [µM]	IC50 [4] [µM]
C#CCN1CCN(c2c(F)cccc2NC(=O)c2ccc(Br)o2)CC1	0.29	0.11	inactive	–	–
C=CCN1CCN(c2c(Cl)cccc2NC(=O)c2cccc(Br)c2)CC1	6.4	7.1	–	–	–
Cc1cccc(NC(=O)c2ccc(Cl)o2)c1N1CCC2(CC1)OCCO2	0.08	0.04	–	–	–
CC(C)(C)OC(=O)N1CCN(c2c(Cl)cccc2NC(=O)c2ccc(Br)o2)CC1	> 20	6.3	inactive	–	–
C=C(C)CN1CCN(c2c(Cl)cccc2NC(=O)c2ccc(Br)o2)CC1	0.54	0.4	inactive	–	3.3
C=CCN1CCN(c2c(NC(=O)c3ccc(Br)o3)cccc2Nc2ccccc2)CC1	> 20	> 20	inactive	–	–
Cc1cccc(NC(=O)c2ccc(Nc3ccccc3)o2)c1N1CCC2(CC1)OCCO2	> 20	> 20	–	–	–
Cc1cccc(NC(=O)c2ccc(Cc3ccccc3)o2)c1N1CCC2(CC1)OCCO2	4.8	3.2	–	–	–
CC(=O)Nc1ccc(C(=O)Nc2cccc(C)c2N2CCC3(CC2)OCCO3)o1	11	5.8	–	–	–
CC#Cc1ccc(C(=O)Nc2cccc(C)c2N2CCC3(CC2)OCCO3)o1	0.11	0.11	–	–	–
CCCN1CCN(c2c(Cl)cccc2NC(=O)c2ccc(Br)o2)CC1	0.9	0.63	inactive	–	–
C=CCN1CCN(c2c(C)cccc2NC(=O)c2ccc(Br)o2)CC1	0.2	0.18	inactive	–	–
C=CCN1CCN(c2c(Cl)cccc2NC(=O)c2ccc(Br)o2)CC1	0.33	0.24	inactive	–	–
C=CCN1CCN(c2c(Cl)cccc2NC(=O)c2cscn2)CC1	2.3	–	–	–	–
C=CCN1CCN(c2c(Br)cccc2NC(=O)c2ccc(Br)o2)CC1	> 20	> 20	inactive	–	–
C=CCN1CCN(c2c(Cl)cccc2NC(=O)c2cccc(Br)n2)CC1	2	–	–	–	–
O=C(Nc1cccc(Cl)c1N1CCN(Cc2ccccc2)CC1)c1ccc(Br)o1	1.1	0.88	inactive	–	–
C=CCN1CCN(c2c(Cl)cccc2NC(=O)c2ccc(C#N)cn2)CC1	> 20	> 20	–	–	–
O=C(Nc1cccc(Cl)c1N1CCN(C(=O)C(F)(F)F)CC1)c1ccc(Br)o1	> 20	> 20	inactive	–	–
O=C(Nc1cccc(Cl)c1N1CCN(CCc2ccccc2)CC1)c1ccc(Br)o1	1.4	0.9	inactive	–	–
C=CCN1CCN(c2c(NC(=O)c3ccc(Br)o3)cccc2-c2ccccc2)CC1	> 20	> 20	inactive	–	–
O=C(Nc1cccc(Cl)c1N1CCNCC1)c1ccc(Br)o1	9.9	4.1	inactive	–	–
